pEC50: −log10 of the molar value. Activity calls are given as the source filed them.

As a reminder, the pEC50 is the negative decadic logarithm of the EC50, by convention in mol/L. As a reminder, the half-life is the time needed for the level to fall by half in the phase considered. Low readings indicate rapid decline, high ones slow decline. One may read the bioavailability as dose-corrected exposure relative to a reference, in per cent. A high value points to much systemic uptake. As a reminder, the Cmax is the peak of the concentration-time curve. What is called AUC(0-t) is exposure summed from dosing to a finite time, without extrapolation to infinity. The low end stands for low exposure, the high end for high exposure. What is called Emax is the size of the effect at its maximum, as opposed to the concentration needed. The MRT last is the average time that molecules of a dose stay in the body. As usually defined, the Tmax is the time at which the peak concentration occurs.

A short description of series [1]: Inhibition of hepatobiliary transporter in Sprague-Dawley rat sandwich-cultured rat hepatocytes assessed as decrease in d8-TCA by measuring biliary excretion index at 1 to 25 uM incubated for 15 mins followed by d8-TCA addition measured after 15 mins by LC-MS/MS analysis. Particulars: 0.25 h. The format is ADME. The method in brief: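 Sandwich-cultured hepatocytes from male SD rats exposed to compound 15 min in standard HBSS. Cells rinsed and pre-incubated 15 min at 37 ℃ in standard or Ca2+-free HBSS, then incubated 15 min with compound plus 1 µM d8-TCA. Washed with ice-cold PBS; cellular d8-TCA measured by LC-MS/MS. BEI = (A_HBSS – A_Ca-free)/A_HBSS × 100%.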

In series [2] the target is T1, Peroxisome proliferator-activated receptor gamma (Homo sapiens, UniProt P37231).
T1 sequence (P37231 whole entry): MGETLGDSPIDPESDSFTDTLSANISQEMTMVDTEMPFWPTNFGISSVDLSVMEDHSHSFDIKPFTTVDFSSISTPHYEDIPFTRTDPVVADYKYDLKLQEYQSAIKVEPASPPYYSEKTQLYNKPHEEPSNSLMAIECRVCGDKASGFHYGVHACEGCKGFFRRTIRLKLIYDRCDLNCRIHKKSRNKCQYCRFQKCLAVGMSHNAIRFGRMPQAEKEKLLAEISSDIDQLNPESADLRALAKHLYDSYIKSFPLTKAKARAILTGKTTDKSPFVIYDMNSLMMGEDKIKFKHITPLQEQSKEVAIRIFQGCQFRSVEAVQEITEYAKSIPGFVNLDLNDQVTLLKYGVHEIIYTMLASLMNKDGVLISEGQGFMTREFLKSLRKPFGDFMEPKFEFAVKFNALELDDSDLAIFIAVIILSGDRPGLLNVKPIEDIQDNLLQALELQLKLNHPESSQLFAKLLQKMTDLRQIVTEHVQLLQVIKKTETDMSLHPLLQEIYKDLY
The series can be described thus: Agonist activity at PPARgamma (unknown origin) expressed in HEK293T cells by luciferase reporter gene assay. The format is cell-based. (Reporter assays use an easily measured gene product as a stand-in for the process of interest.)

Series [3] can be described thus: Half life in Sprague-Dawley rat plasma at 10 mg/kg administered via oral gavage by LC/MS analysis. It counts as ADME, organism-based. Summed up:
(§1)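 Male SD rats (200 ± 20 g), acclimated 7 days, fasted overnight with water; n = 4 per route, 10 mg/kg by oral gavage or 1 mg/kg iv via tail vein. Plasma separated by centrifugation and stored at -80 ℃; drug measured by ESI triple-quadrupole LC-MS. Parameters from non-compartmental analysis, reported as mean ± SD. F = (AUCpo/Dosepo)/(AUCiv/Doseiv) × 100%.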

A short description of series [4]: Oral bioavailability in Sprague-Dawley rat plasma at 10 mg/kg administered via gavage by LC/MS analysis. It counts as ADME, organism-based. The method in brief:
as §1

Series [5] deals with T2, Free fatty acid receptor 1 (Homo sapiens, UniProt O14842). Briefly: Agonist activity at human GPR40 expressed in CHO cells assessed as increase in intracellular Ca2+ flux by Fluo 4-AM dye based assay. It counts as functional, cell-based. On the technique in general: Calcium assays in cells follow changes in intracellular calcium, usually with a dye or a luminescent sensor.
T2 sequence (O14842 whole entry): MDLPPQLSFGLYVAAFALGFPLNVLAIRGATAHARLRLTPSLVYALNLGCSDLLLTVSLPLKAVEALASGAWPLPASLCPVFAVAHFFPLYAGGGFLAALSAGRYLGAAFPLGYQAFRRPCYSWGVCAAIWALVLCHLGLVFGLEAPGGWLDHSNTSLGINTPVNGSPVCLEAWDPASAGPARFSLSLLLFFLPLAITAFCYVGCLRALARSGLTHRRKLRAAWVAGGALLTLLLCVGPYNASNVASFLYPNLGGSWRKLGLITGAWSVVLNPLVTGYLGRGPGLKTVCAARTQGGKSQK

The nature of series [6]: Cmax in Sprague-Dawley rat plasma at 1 mg/kg, iv by LC/MS analysis. It counts as ADME, organism-based. More on the design: dose 1 mg/kg, route intravenous. The method in brief: as §1
Series [7] is described as follows: AUC (0 to t) in Sprague-Dawley rat plasma at 1 mg/kg, iv by LC/MS analysis. The format is ADME, organism-based. Summed up: as §1
Series [8] addresses Free fatty acid receptor 1 (Mus musculus) (UniProt Q76JU9). The series can be described thus: Agonist activity at GPR40 in mouse MIN6 cells assessed as increase in 25 mM glucose-stimulated insulin secretion at 10 uM after 1 hr by ELISA. The format is cell-based. Summed up:
(§2)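 MIN6 cells pre-incubated 2 h at 37 ℃ in KRBH buffer with 0.1% BSA, then stimulated 1 h at 37 ℃ with 2 mM or 25 mM glucose, alone or with test agents. Insulin secreted into supernatant quantified by ELISA; mean ± SD of four independent experiments, compared with DMSO.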

Series [9] shares this target. The series can be described thus: Agonist activity at GPR40 in mouse MIN6 cells assessed as increase in 2 mM glucose-stimulated insulin secretion at 0.1 to 3 uM after 1 hr by ELISA. The format is cell-based. Summed up:
as §2

The target of series [10] is T2, Free fatty acid receptor 1. The series can be described thus: Agonist activity at human GPR40 expressed in CHO cells assessed as increase in intracellular Ca2+ flux by Fluo 4-AM dye based assay relative to 3-(4-((2',6'-dimethylbiphenyl-3-yl)methoxy)phenyl)propanoic acid. It counts as functional, cell-based. Summed up: (§3)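 CHO cells stably expressing hGPR40 or hGPR120, seeded and incubated overnight at 37 ℃, 5% CO2. Loaded 90 min with Fluo 4-AM (3 μM) and probenecid (2.5 mM) in HBSS/0.1% BSA, washed, equilibrated 10 min. Ca2+ read as change in 585/525 ratio before and after compound addition; EC50 and Emax fitted from curves, Emax relative to reference agonist 4; mean ± SD, three independent experiments.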

A short description of series [11]: AUC (0 to t) in Sprague-Dawley rat plasma at 10 mg/kg administered via oral gavage by LC/MS analysis. It counts as ADME, organism-based. The method in brief:
as §1

Series [12] is described as follows: Half life in Sprague-Dawley rat plasma at 1 mg/kg, iv by LC/MS analysis. It counts as ADME, organism-based. Summed up:
as §1

Series [13] is described as follows: Mean residence time (last) in Sprague-Dawley rat plasma at 10 mg/kg administered via oral gavage by LC/MS analysis. The format is ADME, organism-based. The method in brief: as §1
Series [14] is described as follows: Tmax in Sprague-Dawley rat plasma at 10 mg/kg administered via oral gavage by LC/MS analysis. The format is ADME, organism-based. The method in brief:
as §1

A short description of series [15]: Cmax in Sprague-Dawley rat plasma at 10 mg/kg administered via oral gavage by LC/MS analysis. More on the design: dose 10 mg/kg, route oral. The format is ADME, organism-based. Summed up: as §1
Another series deals with Mus musculus. The series can be described thus: Antidiabetic activity in ICR mouse assessed as decrease in blood glucose AUC at 10 to 20 mg/kg, po administered 30 mins prior to glucose challenge measured 120 mins post dose by OGTT. The format is functional, organism-based. Summed up:
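Six-week-old male ICR mice fasted 16 h, n = 10 per group, dosed orally in 0.5% methylcellulose/20% PEG400 (10 or 20 mg/kg). Oral glucose load 2.5 g/kg by gavage 30 min later. Tail-vein glucose read at -30, 0, 30, 60, 90 and 120 min; AUC0-120 min computed and compared with vehicle.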

Series [16] deals with T2, Free fatty acid receptor 1. The series can be described thus: Agonist activity at human GPR40 expressed in HEK293T cells transfected with 5 ug of GPR40 expression plasmid assessed as increase in intracellular Ca2+ flux by Fluo 4-AM dye based assay. The format is functional, cell-based. Particulars: HEK-293T. The method in brief:
(§4)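 Plasmid titration: HEK293T cells transiently transfected with 5 μg or 0.05 μg hGPR40 expression plasmid, plated on poly-D-lysine and held 24 h. Loaded with Fluo 4-AM (3 μM) and probenecid (2.5 mM) in HBSS/0.1% BSA for 90 min, washed, equilibrated 10 min. Ca2+ response measured as change in 585/525 ratio after compound addition; mean ± SD of three experiments.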

The nature of series [17]: Mean residence time (last) in Sprague-Dawley rat plasma at 1 mg/kg, iv by LC/MS analysis. It counts as ADME, organism-based. The method in brief: as §1
For series [18], the target named is Free fatty acid receptor 1 (Mus musculus) (UniProt Q76JU9). Briefly: Agonist activity at GPR40 in mouse MIN6 cells assessed as increase in 25 mM glucose-stimulated insulin secretion at 300 nM after 1 hr by ELISA. It counts as cell-based. Summed up:
as §2
In general terms: ELISA stands for enzyme-linked immunosorbent assay.

Series [19] concerns the target T2, Free fatty acid receptor 1. Briefly: Agonist activity at human GPR40 expressed in HEK293T cells transfected with 0.05 ug of GPR40 expression plasmid assessed as increase in intracellular Ca2+ flux by Fluo 4-AM dye based assay. It counts as functional, cell-based. Particulars: HEK-293T. Summed up:
as §4

Series [20] concerns the target T3, Free fatty acid receptor 4 (Homo sapiens, UniProt Q5NUL3).
T3 sequence (Q5NUL3 whole entry): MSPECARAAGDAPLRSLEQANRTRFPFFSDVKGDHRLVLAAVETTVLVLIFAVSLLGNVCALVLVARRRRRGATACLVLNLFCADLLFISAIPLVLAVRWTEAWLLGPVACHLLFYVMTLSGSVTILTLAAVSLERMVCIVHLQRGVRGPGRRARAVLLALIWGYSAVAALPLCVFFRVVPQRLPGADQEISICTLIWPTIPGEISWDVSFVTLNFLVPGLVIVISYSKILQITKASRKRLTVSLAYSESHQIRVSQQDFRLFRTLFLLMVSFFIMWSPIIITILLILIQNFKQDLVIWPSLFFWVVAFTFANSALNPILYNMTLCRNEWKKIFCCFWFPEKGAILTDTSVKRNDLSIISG
The series can be described thus: Agonist activity at human GPR120 expressed in CHO cells assessed as increase in intracellular Ca2+ flux by Fluo 4-AM dye based assay. It counts as functional, cell-based. The method in brief:
as §3

Chain of Free fatty acid receptor 1 (Mus musculus) (Q76JU9 whole entry): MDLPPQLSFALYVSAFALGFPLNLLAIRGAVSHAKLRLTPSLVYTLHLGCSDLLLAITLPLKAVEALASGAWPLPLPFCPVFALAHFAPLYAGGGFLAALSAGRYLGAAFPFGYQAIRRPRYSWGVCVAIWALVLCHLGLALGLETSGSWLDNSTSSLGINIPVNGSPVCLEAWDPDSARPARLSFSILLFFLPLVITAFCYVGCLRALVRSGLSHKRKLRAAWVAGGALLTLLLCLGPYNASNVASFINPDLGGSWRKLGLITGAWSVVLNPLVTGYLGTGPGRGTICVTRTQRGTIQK

Take `CC#C[C@@H](CC(=O)O)c1ccc(OCc2cccc(-c3c(C)cc(OCCCS(C)(=O)=O)cc3C)c2)s1`: the Activity entry in series [1] is “Not Active”. For the same molecule, the pEC50 is below 5.00 in series [2], 7.09 in [5] and below 5.00 in series [20]. The results for the half-life in [3] and in series [12] were 3.9 h and 3.8 h, respectively. This molecule yielded a bioavailability in [4] of 13.3%. Also, the values for the Cmax in [6] and in [15] were 2180 ng/mL and 834 ng/mL, respectively. The AUC(0-t) is 3320 ng·h/mL in [7] and 4420 ng·h/mL in series [11]. The result (in [8]; with Mus musculus; in series [16]; in [18]; in [19]) was Active. Further, the result in series [9] was inactive. Moreover, in series [10], the Emax was 244%. Further, the MRT last in [13] was 5 h; in series [17] it was 3.2 h. Moreover, the Tmax in [14] stood at 1 h.

The record behind these values is ChEMBL document CHEMBL4007473, “Discovery of Potent and Orally Bioavailable GPR40 Full Agonists Bearing Thiophen-2-ylpropanoic Acid Scaffold” (J Med Chem, 2017).
